Source: ChEMBL document CHEMBL4354843, “Structure-Based Design of a Potent and Selective Covalent Inhibitor for SRC Kinase That Targets a P-Loop Cysteine” (J Med Chem, 2020)

How the values were obtained:
[1] = target: ALK tyrosine kinase receptor (Homo sapiens) (UniProt Q9UM73); assay: Binding affinity to wild-type human partial length ALK (I1088 to E1409 residues) expressed in mammalian expression system assessed as residual binding level at 1 uM by Kinomescan method relative to control
[2] = target: 3-phosphoinositide-dependent protein kinase 1 (Homo sapiens) (UniProt O15530); assay: Binding affinity to wild-type human full length PDPK1 (M1 to Q556 residues) expressed in bacterial expression system assessed as residual binding level at 1 uM by Kinomescan method relative to control
How it was run: (§1)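 KinomeScan, an active site-directed competition binding panel of 468 kinases. The test compound was at 1 μM. The readout is remaining kinase binding as a percentage of the DMSO control. Scores above 35% were treated as weak binding and not listed.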

[3] = target: Serine/threonine-protein kinase 17A (Homo sapiens) (UniProt Q9UEE5); assay: Binding affinity to wild-type human partial length DRAK1 (R32 to E363 residues) expressed in bacterial expression system assessed as residual binding level at 1 uM by Kinomescan method relative to control
[4] = target: Mitogen-activated protein kinase kinase kinase 9 (Homo sapiens) (UniProt P80192); assay: Binding affinity to wild-type human partial length MLK1 (V88 to W426 residues) expressed in bacterial expression system assessed as residual binding level at 1 uM by Kinomescan method relative to control
[5] = target: Mitogen-activated protein kinase kinase kinase kinase 3 (Homo sapiens) (UniProt Q8IVH8); assay: Binding affinity to wild-type human partial length MAP4K3 (M1 to D301 residues) expressed in bacterial expression system assessed as residual binding level at 1 uM by Kinomescan method relative to control
[6] = test system: Receptor-type tyrosine-protein kinase FLT3 (Homo sapiens), P36888 [R834Q]; assay: Binding affinity to human partial length FLT3 R834Q mutant (V592 to Y969 residues) expressed in mammalian expression system assessed as residual binding level at 1 uM by Kinomescan method relative to control
How it was run: (§2)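 KinomeScan active site-directed competition binding panel (468 kinases), compound tested at 1 μM. Result expressed as remaining kinase signal versus DMSO control (percent of control).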

[7] = target: Serine/threonine-protein kinase tousled-like 2 (Homo sapiens) (UniProt Q86UE8); assay: Binding affinity to wild-type human partial length TLK2 (E424 to N749 residues) expressed in bacterial expression system assessed as residual binding level at 1 uM by Kinomescan method relative to control
[8] = test system: Epidermal growth factor receptor (Homo sapiens), P00533 [UNDEFINED MUTATION]; assay: Binding affinity to human partial length EGFR L747-S752del/P753S mutant expressed in bacterial expression system assessed as residual binding level at 1 uM by Kinomescan method relative to control; how it was run: as §2
[9] = target: Ribosomal protein S6 kinase alpha-5 (Homo sapiens) (UniProt O75582); assay: Binding affinity to wild-type human partial length N- terminal RPS6KA5 kinase domain 1 expressed in bacterial expression system assessed as residual binding level at 1 uM by Kinomescan method relative to control
[10] = target: Mitotic checkpoint serine/threonine-protein kinase BUB1 (Homo sapiens) (UniProt O43683); assay: Binding affinity to wild-type human partial length BUB1 (Q724 to K1085 residues) expressed in mammalian expression system assessed as residual binding level at 1 uM by Kinomescan method relative to control; how it was run: as §1
[11] = target: Casein kinase I isoform delta (Homo sapiens) (UniProt P48730); assay: Binding affinity to wild-type human full length CSNK1D (M1 to K409 residues) expressed in bacterial expression system assessed as residual binding level at 1 uM by Kinomescan method relative to control
How it was run: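 Active-site-directed KinomeScan competition binding panel covering 468 kinases, compound tested at 1 μM. Each readout is the kinase signal remaining with compound, expressed as a percentage of the DMSO control. […]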

[12] = target: Serine/threonine-protein kinase Sgk3 (Homo sapiens) (UniProt Q96BR1); assay: Binding affinity to wild-type human partial length SGK3 (M119 to L496 residues) expressed in mammalian expression system assessed as residual binding level at 1 uM by Kinomescan method relative to control
How it was run: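 Active site-directed competition binding panel (KinomeScan, 468 kinases). Test compound at 1 μM. Read-out is kinase binding remaining versus DMSO control, expressed as percent of control. Scores above 35% are treated as weak binding.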

[13] = target: Serine/threonine-protein kinase NLK (Homo sapiens) (UniProt Q9UBE8); assay: Binding affinity to wild-type human full length NLK (M13 to E527 residues) expressed in bacterial expression system assessed as residual binding level at 1 uM by Kinomescan method relative to control; how it was run: as §1
[14] = target: Mitogen-activated protein kinase 10 (Homo sapiens) (UniProt P53779); assay: Binding affinity to wild-type human partial length JNK3 (V28 to Q422 residues) expressed in mammalian expression system assessed as residual binding level at 1 uM by Kinomescan method relative to control
[15] = target: Tyrosine-protein kinase JAK3 (Homo sapiens) (UniProt P52333); assay: Binding affinity to wild-type human partial length JAK3 JH1 catalytic domain (I781 to S1124 residues) expressed in mammalian expression system assessed as residual binding level at 1 uM by Kinomescan method relative to control
How it was run: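 Active-site-directed competition binding panel of 468 kinases (KinomeScan), compound at 1 μM. The read-out is kinase remaining bound, given as a percentage of the DMSO control. […]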

[16] = target: Casein kinase I isoform gamma-1 (Homo sapiens) (UniProt Q9HCP0); assay: Binding affinity to wild-type human partial length CSNK1G1 (T15 to S353 residues) expressed in bacterial expression system assessed as residual binding level at 1 uM by Kinomescan method relative to control
[17] = test system: eIF-2-alpha kinase GCN2 (Homo sapiens), Q9P2K8 [S808G]; assay: Binding affinity to wild-type human partial length GCN2 kinase domain 2 (R585 to T1018 residues) S808G mutant expressed in bacterial expression system assessed as residual binding level at 1 uM by Kinomescan method relative to control
[18] = target: Serine/threonine-protein kinase Nek6 (Homo sapiens) (UniProt Q9HC98); assay: Binding affinity to wild-type human full length NEK6 (M8 to T313 residues) expressed in bacterial expression system assessed as residual binding level at 1 uM by Kinomescan method relative to control
How it was run: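 Active-site-directed competition binding panel (KinomeScan) covering 468 kinases. Test agent was screened at 1 μM. The read-out is the remaining kinase signal expressed relative to a DMSO control. Scores above 35%, taken as weak binding, were not reported.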

MDA-MB-231 = assay: Antiproliferative activity against human MDA-MB-231 cells assessed as reduction in cell viability incubated for 72 hrs by cell-titer glo assay relative to control; assay type: functional
How it was run: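 Cells seeded at 2000 cells/well, dosed next day with a range of concentrations (DMSO 0.2% as control), 72 h exposure, viability read by CellTiter-Glo luminescence. Dose–response curves and GR values derived with the online GR calculator. Two independent experiments, each in technical triplicate.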

3-phosphoinositide-dependent protein kinase 1 (Homo sapiens), sequence (O15530 whole entry, the tested form may be a part): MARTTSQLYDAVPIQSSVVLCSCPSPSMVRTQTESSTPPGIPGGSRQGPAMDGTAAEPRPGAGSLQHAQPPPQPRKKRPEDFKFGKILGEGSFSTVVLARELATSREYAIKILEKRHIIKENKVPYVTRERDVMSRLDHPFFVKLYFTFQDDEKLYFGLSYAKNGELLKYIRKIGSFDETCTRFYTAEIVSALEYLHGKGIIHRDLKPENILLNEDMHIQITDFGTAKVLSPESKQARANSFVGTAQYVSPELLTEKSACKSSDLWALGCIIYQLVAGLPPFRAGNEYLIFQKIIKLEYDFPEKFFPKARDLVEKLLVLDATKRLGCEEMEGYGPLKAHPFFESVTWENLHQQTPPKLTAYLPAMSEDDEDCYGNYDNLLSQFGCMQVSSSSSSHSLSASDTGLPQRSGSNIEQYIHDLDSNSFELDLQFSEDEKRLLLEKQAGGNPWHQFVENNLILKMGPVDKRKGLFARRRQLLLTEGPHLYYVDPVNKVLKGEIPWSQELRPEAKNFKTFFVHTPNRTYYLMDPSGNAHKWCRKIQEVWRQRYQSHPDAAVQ
Casein kinase I isoform delta (Homo sapiens), sequence (P48730 whole entry, looked up, the tested form may be a part, canonical isoform): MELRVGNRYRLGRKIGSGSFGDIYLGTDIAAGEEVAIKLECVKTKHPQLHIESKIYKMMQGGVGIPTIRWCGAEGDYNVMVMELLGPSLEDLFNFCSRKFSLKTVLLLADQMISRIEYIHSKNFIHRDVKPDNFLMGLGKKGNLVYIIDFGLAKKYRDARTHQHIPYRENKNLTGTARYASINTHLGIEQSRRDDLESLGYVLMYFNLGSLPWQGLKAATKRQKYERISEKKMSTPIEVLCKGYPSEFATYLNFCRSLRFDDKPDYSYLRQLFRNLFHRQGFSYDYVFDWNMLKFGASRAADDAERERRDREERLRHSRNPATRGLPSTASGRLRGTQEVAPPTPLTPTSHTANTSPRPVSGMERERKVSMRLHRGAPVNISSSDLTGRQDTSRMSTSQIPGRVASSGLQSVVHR
Serine/threonine-protein kinase Nek6 (Homo sapiens), sequence (Q9HC98 whole entry, the tested form may be a part): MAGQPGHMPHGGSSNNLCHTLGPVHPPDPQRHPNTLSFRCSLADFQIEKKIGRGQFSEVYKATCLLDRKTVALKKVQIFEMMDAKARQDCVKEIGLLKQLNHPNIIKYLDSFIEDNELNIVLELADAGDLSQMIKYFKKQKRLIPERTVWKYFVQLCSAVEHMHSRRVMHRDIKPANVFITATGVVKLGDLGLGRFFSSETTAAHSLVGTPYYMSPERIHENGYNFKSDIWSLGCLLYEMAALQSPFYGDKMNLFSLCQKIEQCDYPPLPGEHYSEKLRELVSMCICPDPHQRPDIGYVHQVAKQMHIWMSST
Serine/threonine-protein kinase NLK (Homo sapiens), sequence (Q9UBE8 whole entry, the tested form may be a part): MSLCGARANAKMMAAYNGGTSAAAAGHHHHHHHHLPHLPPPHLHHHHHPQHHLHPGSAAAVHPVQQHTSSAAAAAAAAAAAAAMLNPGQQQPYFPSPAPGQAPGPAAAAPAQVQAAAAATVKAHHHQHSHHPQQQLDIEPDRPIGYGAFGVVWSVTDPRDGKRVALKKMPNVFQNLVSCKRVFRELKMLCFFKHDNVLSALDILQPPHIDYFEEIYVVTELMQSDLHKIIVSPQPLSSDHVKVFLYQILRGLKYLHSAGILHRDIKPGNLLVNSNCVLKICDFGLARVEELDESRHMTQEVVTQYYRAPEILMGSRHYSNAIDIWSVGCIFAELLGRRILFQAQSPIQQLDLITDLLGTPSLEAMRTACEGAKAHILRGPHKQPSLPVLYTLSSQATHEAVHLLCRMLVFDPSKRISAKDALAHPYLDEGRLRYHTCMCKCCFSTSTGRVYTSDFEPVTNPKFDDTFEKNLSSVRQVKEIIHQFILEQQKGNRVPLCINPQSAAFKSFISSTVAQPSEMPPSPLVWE
Mitogen-activated protein kinase kinase kinase kinase 3 (Homo sapiens), sequence (Q8IVH8 whole entry, the tested form may be a part): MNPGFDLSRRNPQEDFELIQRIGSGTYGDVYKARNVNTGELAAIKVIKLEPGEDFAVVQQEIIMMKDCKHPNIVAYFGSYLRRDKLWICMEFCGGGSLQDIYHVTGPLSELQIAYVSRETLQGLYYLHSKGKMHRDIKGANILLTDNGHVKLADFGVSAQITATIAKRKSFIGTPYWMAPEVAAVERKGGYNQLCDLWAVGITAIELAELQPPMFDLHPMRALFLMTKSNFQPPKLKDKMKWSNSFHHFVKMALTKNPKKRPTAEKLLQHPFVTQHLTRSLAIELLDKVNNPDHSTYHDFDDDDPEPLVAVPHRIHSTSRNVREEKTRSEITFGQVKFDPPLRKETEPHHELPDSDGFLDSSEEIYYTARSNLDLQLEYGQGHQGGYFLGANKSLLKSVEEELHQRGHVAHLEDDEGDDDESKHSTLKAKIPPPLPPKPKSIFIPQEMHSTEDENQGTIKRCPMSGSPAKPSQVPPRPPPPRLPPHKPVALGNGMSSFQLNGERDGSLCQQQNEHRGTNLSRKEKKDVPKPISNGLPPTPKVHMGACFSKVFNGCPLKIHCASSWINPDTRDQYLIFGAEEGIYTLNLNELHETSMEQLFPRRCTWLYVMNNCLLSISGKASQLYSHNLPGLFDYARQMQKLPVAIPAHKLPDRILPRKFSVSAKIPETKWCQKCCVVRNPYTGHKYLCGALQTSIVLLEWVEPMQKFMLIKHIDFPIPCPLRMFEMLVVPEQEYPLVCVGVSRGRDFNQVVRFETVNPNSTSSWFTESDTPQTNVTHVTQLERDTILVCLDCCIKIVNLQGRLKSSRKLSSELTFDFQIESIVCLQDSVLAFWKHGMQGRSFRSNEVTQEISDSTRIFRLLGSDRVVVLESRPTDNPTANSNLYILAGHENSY
Ribosomal protein S6 kinase alpha-5 (Homo sapiens), sequence (O75582 whole entry, looked up, the tested form may be a part): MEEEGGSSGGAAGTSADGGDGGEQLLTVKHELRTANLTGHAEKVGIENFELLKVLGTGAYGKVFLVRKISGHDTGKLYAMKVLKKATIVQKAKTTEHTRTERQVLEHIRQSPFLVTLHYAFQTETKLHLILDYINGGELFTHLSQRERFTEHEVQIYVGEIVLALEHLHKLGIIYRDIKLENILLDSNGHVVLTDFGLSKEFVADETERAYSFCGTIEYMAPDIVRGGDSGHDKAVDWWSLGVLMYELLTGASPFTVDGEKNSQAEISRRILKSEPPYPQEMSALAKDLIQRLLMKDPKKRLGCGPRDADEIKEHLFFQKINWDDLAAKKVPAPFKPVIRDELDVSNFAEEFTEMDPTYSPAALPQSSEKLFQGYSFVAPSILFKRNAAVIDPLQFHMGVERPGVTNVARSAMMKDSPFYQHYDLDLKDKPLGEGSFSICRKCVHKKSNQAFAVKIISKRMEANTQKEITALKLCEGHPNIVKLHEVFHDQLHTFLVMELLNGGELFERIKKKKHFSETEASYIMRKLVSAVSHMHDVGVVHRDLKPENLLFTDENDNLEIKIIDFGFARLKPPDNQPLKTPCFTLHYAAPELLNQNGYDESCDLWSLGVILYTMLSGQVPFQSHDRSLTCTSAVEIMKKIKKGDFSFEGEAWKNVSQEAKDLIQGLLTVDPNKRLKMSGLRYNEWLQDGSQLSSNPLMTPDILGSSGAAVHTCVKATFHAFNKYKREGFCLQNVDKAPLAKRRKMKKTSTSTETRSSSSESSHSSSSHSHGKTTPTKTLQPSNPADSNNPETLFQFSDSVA
Tyrosine-protein kinase JAK3 (Homo sapiens), sequence (P52333 whole entry, the tested form may be a part): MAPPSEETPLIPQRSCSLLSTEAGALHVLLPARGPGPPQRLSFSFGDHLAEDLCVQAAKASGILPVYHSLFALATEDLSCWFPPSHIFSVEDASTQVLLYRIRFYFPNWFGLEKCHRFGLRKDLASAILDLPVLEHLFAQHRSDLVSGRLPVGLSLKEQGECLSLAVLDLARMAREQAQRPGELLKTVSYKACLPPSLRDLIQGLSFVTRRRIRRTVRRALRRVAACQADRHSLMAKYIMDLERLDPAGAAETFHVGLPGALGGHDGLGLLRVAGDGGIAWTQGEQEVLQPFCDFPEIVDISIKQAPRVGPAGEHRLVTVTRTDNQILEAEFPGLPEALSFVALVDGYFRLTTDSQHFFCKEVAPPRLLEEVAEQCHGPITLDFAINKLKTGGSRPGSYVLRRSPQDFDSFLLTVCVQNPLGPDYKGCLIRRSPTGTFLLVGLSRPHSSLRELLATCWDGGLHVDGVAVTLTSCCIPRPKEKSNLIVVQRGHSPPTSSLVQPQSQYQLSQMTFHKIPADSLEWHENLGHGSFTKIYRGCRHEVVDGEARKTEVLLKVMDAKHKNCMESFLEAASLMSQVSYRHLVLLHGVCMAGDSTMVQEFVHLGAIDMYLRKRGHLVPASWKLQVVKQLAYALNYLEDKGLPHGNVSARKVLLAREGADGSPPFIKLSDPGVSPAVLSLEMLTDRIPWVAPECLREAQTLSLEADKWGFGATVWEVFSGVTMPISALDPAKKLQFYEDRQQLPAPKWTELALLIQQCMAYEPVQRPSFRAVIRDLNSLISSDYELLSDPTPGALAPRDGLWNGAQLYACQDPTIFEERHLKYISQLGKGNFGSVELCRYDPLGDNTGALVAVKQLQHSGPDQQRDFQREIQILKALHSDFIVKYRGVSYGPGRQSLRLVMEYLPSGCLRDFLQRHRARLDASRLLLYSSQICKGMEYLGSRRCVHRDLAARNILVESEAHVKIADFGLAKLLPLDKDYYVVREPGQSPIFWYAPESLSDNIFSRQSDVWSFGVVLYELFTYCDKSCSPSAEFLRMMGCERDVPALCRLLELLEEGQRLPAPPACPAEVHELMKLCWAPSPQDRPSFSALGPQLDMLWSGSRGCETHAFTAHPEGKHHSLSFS
Serine/threonine-protein kinase 17A (Homo sapiens), sequence (Q9UEE5 whole entry, the tested form may be a part): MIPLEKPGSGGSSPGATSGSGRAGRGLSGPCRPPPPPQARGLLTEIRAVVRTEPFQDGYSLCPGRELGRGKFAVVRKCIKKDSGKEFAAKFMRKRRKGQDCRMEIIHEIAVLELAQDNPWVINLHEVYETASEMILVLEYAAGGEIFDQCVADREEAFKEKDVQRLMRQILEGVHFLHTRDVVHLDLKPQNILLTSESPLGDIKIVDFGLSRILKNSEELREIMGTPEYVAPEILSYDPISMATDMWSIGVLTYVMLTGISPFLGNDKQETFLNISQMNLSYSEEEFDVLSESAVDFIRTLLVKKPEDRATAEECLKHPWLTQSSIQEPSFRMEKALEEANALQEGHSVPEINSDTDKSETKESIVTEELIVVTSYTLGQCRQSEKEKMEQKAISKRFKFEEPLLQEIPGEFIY

C=CC(=O)Nc1ccccc1Nc1nc(Nc2ccc(N3CCN(C)CC3)cc2)ncc1C(=O)Nc1c(C)cccc1Cl
Activity [1]: 100%
Activity [2]: 93%
Activity [3]: 100%
Activity [4]: 100%
Activity [5]: 100%
Activity [6]: 100%
Activity [7]: 100%
Activity [8]: 74%
Activity [9]: 100%
Activity [10]: 88%
Activity [11]: 100%
Activity [12]: 86%
Activity [13]: 76%
Activity [14]: 100%
Activity [15]: 88%
Activity [16]: 100%
Activity [17]: 87%
Activity [18]: 100%
Emax (MDA-MB-231): -0.4
